Experiments:
[1] = Area under curve (AUC) was measured after oral dosing at 30 mg/kg in rat; assay type: ADME, organism-based; design: dose 30 mg/kg, route oral; settings: in vivo
[2] = Maximal plasma concentration in rats after 30 mg/kg oral dose; assay type: ADME, organism-based; design: dose 30 mg/kg, route oral; settings: rat
Prothrombin = Prothrombin (Homo sapiens, UniProt P00734); test: In vitro inhibition constant (Ki) against human thrombin
[3] = Bioavailability in rat; assay type: ADME, organism-based; settings: in vivo
[4] = Area under curve (AUC) was determined after intravenous dosing at 10 mg/kg in rat; assay type: ADME, organism-based; design: dose 10 mg/kg, route intravenous; settings: in vivo
Procedure, shortened: (§1)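 Male Sprague–Dawley rats (250–300 g), femoral artery and vein cannulated under light ether anesthesia; after recovery, 10 mg/kg given via femoral vein. Arterial blood sampled at 0, 1, 5, 15, 30, 60, 90, 120, 180, 240 min, collected into heparinized tubes, deproteinized with 2 volumes methanol, centrifuged; supernatant analyzed by HPLC (0.1% TFA/acetonitrile 81:19).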

[5] = Steady state volume of distribution (Vdss) was determined after intravenous dosing at 10 mg/kg in rat; assay type: ADME, organism-based; design: dose 10 mg/kg, route intravenous; settings: in vivo, read-out: Vdss; procedure, shortened: as §1
[6] = Half life of compound was determined after intravenous dosing at 10 mg/kg in rat; assay type: ADME, organism-based; design: dose 10 mg/kg, route intravenous; settings: in vivo; procedure, shortened: as §1
[7] = Clearance value was determined after intravenous dosing at 10 mg/kg in rat; assay type: ADME, organism-based; design: dose 10 mg/kg, route intravenous; settings: in vivo; procedure, shortened: as §1
[8] = In vitro metabolic stability was determined using liver S9 fraction from dog at initial concentration of 20 uM; assay type: ADME, Canis lupus familiaris; settings: read-out: Recovery
Procedure, shortened: (§2)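 Liver S9 (9000g supernatant of homogenate in Tris-acetate pH 7.4, KCl, EDTA) from rat, dog, monkey (pooled, n = 2) or human (n = 2); 20 µM final compound with NADPH generating system and S9 6.72 mg/mL in 100 mM phosphate pH 7.4, 37 °C. Samples methanol-deproteinized, HPLC; recovery after 30 min reported; no-NADPH control.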

[9] = In vitro metabolic stability was determined using liver S9 fraction from human at initial concentration of 20 uM; assay type: ADME; settings: liver S9 fraction, read-out: Recovery; procedure, shortened: as §2
[10] = In vitro metabolic stability was determined using liver S9 fraction from rat at initial concentration of 20 uM; assay type: ADME; settings: read-out: Recovery; procedure, shortened: as §2
Rattus norvegicus [11] = test: In vivo inhibition of thrombus formation in thromboplastin-induced deep vein thrombosis (DVT) rat model after iv bolus dosing at 1 mg/kg; assay type: functional
Rattus norvegicus [12] = organism: Rattus norvegicus; test: Ex vivo concentration of inhibitor to double the activated clotting time was measured in rat plasma; assay type: functional
Rattus norvegicus [13] = organism: Rattus norvegicus; test: In vitro concentration of inhibitor to double the activated partial thromboplastin time was evaluated in rat; assay type: functional
[14] = In vitro metabolic stability was determined using liver S9 fraction from monkey at initial concentration of 20 uM; assay type: ADME, subcellular; settings: simiiformes, read-out: Recovery; procedure, shortened: as §2
Rattus norvegicus [15] = test: Ex vivo activated clotting time was measured in rat plasma at 1 mg/kg; assay type: functional

SMILES | AUC [1] | Cmax [2] | Ki (Prothrombin) | bioavailability [3] | AUC [4] | Vd [5] | half-life [6] | clearance [7] | remaining at 20 µM [8] | remaining at 20 µM [9] | remaining at 20 µM [10] | inhibition in vivo at 1 mg/kg (Rattus norvegicus [11]) | Concentration to double activated clotting time (Rattus norvegicus [12]) | APTT (Rattus norvegicus [13]) | remaining at 20 µM [14] | APTT (Homo sapiens) | ACT (Rattus norvegicus [15])
N=C(N)c1ccc(CNC(=O)[C@@H]2CCCN2C(=O)[C@H](NS(N)(=O)=O)C(c2ccccc2)c2ccccc2)o1 | 2270 ng·h/mL | 1000 ng/mL | 0.43 nM |  |  |  |  |  |  |  |  |  |  |  |  |  | 
N=C(N)c1ccc(CNC(=O)[C@@H]2CCCN2C(=O)[C@H](NS(N)(=O)=O)C(c2ccccc2)c2ccccc2)s1 | 4700 ng·h/mL |  |  | 11% | 14400 ng·h/mL | 0.31 L/kg | 34 min | 11.6 mL/min/kg | 96% | 86% | 84% | 100% | 2.09 µM | 1.5 µM | 81% | 0.19 µM | 
N=C(N)c1csc(CNC(=O)[C@@H]2CCCN2C(=O)[C@H](NS(N)(=O)=O)C(c2ccccc2)c2ccccc2)c1 |  | 2000 ng/mL | 0.02 nM |  |  |  |  |  |  |  |  |  |  |  |  |  | 
CN(C(=O)C(NS(=O)(=O)c1ccc2ccccc2c1)c1ccc(C(=N)NN)cc1)C1CCCC1 (stereo not given) |  |  | 0.4 nM |  |  |  |  |  |  |  |  |  |  |  |  |  | 
COC(=O)N[C@@H](C(=O)N1CCC[C@H]1C(=O)NCc1coc(C(=N)N)c1)C(c1ccccc1)c1ccccc1 | 18600 ng·h/mL | 7100 ng/mL | 1.4 nM |  |  |  |  |  |  |  |  |  |  |  |  |  | 
N=C(N)c1ccc(CNC(=O)[C@@H]2CCCN2C(=O)[C@H](NS(N)(=O)=O)C(c2ccccc2)c2ccccc2)cc1F | 3430 ng·h/mL | 2400 ng/mL | 0.008 nM |  |  |  |  |  |  |  |  |  |  |  |  |  | 
N=C(N)c1ccc(CNC(=O)[C@@H]2CCCN2C(=O)[C@H](NS(N)(=O)=O)C(c2ccccc2)c2ccccc2)c(F)c1 | 1480 ng·h/mL | 1100 ng/mL | 0.01 nM |  |  |  |  |  |  |  |  |  |  |  |  |  | 
COC(=O)N[C@@H](C(=O)N1CCC[C@H]1C(=O)NCc1ccc(C(=N)N)s1)C(c1ccccc1)c1ccccc1 | 7100 ng·h/mL | 4100 ng/mL | 0.015 nM | 8% | 31200 ng·h/mL | 0.152 L/kg | 53 min | 5.4 mL/min/kg | 91% | 38% | 60% | 93% | 3.75 µM | 2.85 µM | < 10% | 0.34 µM | 5.2
COC(=O)N[C@@H](C(=O)N1CCC[C@H]1C(=O)NCc1csc(C(=N)N)c1)C(c1ccccc1)c1ccccc1 |  | 8600 ng/mL | 0.6 nM | 7% | 102000 ng·h/mL | 0.23 L/kg | 45 min | 1.7 mL/min/kg | 83% | 13% | 49% | 98% | 6.86 µM | 5.2 µM | < 10% | 0.37 µM | 3.7
N=C(N)c1ccc(CNC(=O)[C@@H]2CCCN2C(=O)[C@H](NS(N)(=O)=O)C(c2ccccc2)c2ccccc2)cc1 | 4530 ng·h/mL | 2800 ng/mL |  | 8% | 19700 ng·h/mL | 0.297 L/kg | 45 min | 8.6 mL/min/kg | 93% | 92% | 90% | 100% | 1.23 µM | 1.24 µM | 87% | 0.14 µM | 11
N=C(N)c1cc(CNC(=O)[C@@H]2CCCN2C(=O)[C@H](NS(N)(=O)=O)C(c2ccccc2)c2ccccc2)cs1 |  | 500 ng/mL | 0.16 nM |  |  |  |  |  |  |  |  |  |  |  |  |  | 
CS(=O)(=O)N[C@@H](C(=O)N1CCC[C@H]1C(=O)NCc1ccc(C(=N)N)s1)C(c1ccccc1)c1ccccc1.N=C(N)c1ccccc1 | 1420 ng·h/mL | 1300 ng/mL | 0.005 nM |  |  |  |  |  |  |  |  |  |  |  |  |  | 
CC1CNc2c(cccc2S(=O)(=O)N[C@@H](CCCNC(=N)N)C(=O)N2CC[C@@H](C)C[C@@H]2C(=O)O)C1 (stereo not given in full) [ARGATROBAN] |  |  |  |  |  |  |  |  |  |  |  | 82% | 1.97 µM | 2.5 µM |  | 0.57 µM | 1.9
CS(=O)(=O)N[C@@H](C(=O)N1CCC[C@H]1C(=O)NCc1ccc(C(=N)N)cc1)C(c1ccccc1)c1ccccc1 | 4380 ng·h/mL | 2800 ng/mL |  |  |  |  |  |  |  |  |  |  |  |  |  |  | 
COC(=O)N[C@@H](C(=O)N1CCC[C@H]1C(=O)NCc1ccc(C(=N)N)cc1)C(c1ccccc1)c1ccccc1 | 9900 ng·h/mL | 4000 ng/mL |  | 6% | 56800 ng·h/mL | 0.174 L/kg | 69 min | 3 mL/min/kg | 65% | 86% | 80% | 100% |  |  | 39% |  | 6.8
COC(=O)N[C@@H](C(=O)N1CCC[C@H]1C(=O)NCc1ccc(C(=N)N)nc1)C(c1ccccc1)c1ccccc1 | 26100 ng·h/mL | 14000 ng/mL | 0.017 nM | 11% | 80400 ng·h/mL | 0.139 L/kg | 81 min | 2.1 mL/min/kg |  |  |  | 100% |  |  |  |  | 6
N=C(N)c1ccc(CNC(=O)[C@@H]2CCCN2C(=O)[C@H](NCCC(=O)O)C(c2ccccc2)c2ccccc2)s1 |  |  | 0.01 nM |  |  |  |  |  |  |  |  |  |  |  |  |  | 
N=C(N)c1ccc(CNC(=O)[C@@H]2CCCN2C(=O)[C@H](NS(N)(=O)=O)C(c2ccccc2)c2ccccc2)cn1 | 4100 ng·h/mL | 1600 ng/mL |  |  |  |  |  |  |  |  |  |  |  |  |  |  | 
N=C(N)c1ccc(CNC(=O)[C@@H]2CCCN2C(=O)[C@H](NCC(=O)O)C(c2ccccc2)c2ccccc2)cc1 | 2000 ng·h/mL | 1300 ng/mL | 0.013 nM |  |  |  |  |  | 95% | 97% | 87% |  |  |  | 80% |  | 
COC(=O)N[C@@H](C(=O)N1CCC[C@H]1C(=O)NCc1cc(C(=N)N)cs1)C(c1ccccc1)c1ccccc1 |  | 4600 ng/mL | 0.17 nM |  |  |  |  |  |  |  |  |  |  |  |  |  | 

Source: ChEMBL document CHEMBL1144934, “Efficacious and orally bioavailable thrombin inhibitors based on a 2,5-thienylamidine at the P1 position: discovery of N-carboxymethyl-d-diphenylalanyl-l-prolyl[(5-amidino-2-thienyl)methyl]amide” (J Med Chem, 2003)
